From ChEMBL document CHEMBL5303300, “EUbOPEN Chemogenomics Library - Multiplex” (2023)
Several values for one entry are separate records, joined by “and”; a condition that tells them apart may be missing. Identical values can stand only once.

Test system: Fibroblast
Assay: Multiplex assay against human fibroblast
Format: toxicity, cell-based
Conditions: number of replicates 2
Procedure, shortened: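 Per cents of healthy-nucleus cells form the tubulin, mitochondrial-mass and membrane-permeability phenotype values. Live cells were stained at seeding with Hoechst33342, BioTracker Green Microtubule Cytoskeleton Dye, MitoTracker Red and Annexin V Alexa Fluor 680. After compound addition they were imaged on a CQ1 microscope at 37°C and 5% CO2, and CellPathfinder machine-learning gating split them into Hoechst high-intensity objects or normal cells, normal cells into healthy, pyknosed or fragmented nuclei, and pyknosed cells into mitotic or apoptotic.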

[1] = 12 h, 10 µM, compound concentration 10 uM
[2] = 24 h, 10 µM, compound concentration 10 uM
[3] = 48 h, 10 µM, compound concentration 10 uM
[4] = 12 h, 1 µM, compound concentration 1 uM
[5] = 24 h, 1 µM, compound concentration 1 uM
[6] = 48 h, 1 µM, compound concentration 1 uM

CN[C@@H]1C[C@H]2O[C@@](C)([C@@H]1OC)n1c3ccccc3c3c4c(c5c6ccccc6n2c5c31)C(=O)NC4 [STAUROSPORINE]
Population Apoptotic (%) [1]: 76% and 73% and 72% and 71%
Population Fragmented Nuclei (%) [1]: 16% and 10% and 13%
Population Healthy Nuclei (%) [1]: 10% and 6% and 14% and 9%
Population Hoechst High Intensity Objects (%) [1]: 0% and 1%
Population Membrane Permeable-Phenotype (%) [1]: 20% and 15% and 7%
Population Mitochondria Different-Phenotype (%) [1]: 0% and 2%
Population Mitotic Cells (%) [1]: 23% and 26% and 27% and 28%
Population Normal (%) [1]: 99% and 100% and 98%
Population Pyknosed Nuclei (%) [1]: 72% and 82% and 74%
Population Tubulin-Different-Phenotype (%) [1]: 14% and 10% and 4%
Population Apoptotic (%) [2]: 95% and 88% and 87%
Population Fragmented Nuclei (%) [2]: 15% and 21% and 13%
Population Healthy Nuclei (%) [2]: 5% and 3% and 4% and 2%
Population Hoechst High Intensity Objects (%) [2]: 0% and 1%
Population Membrane Permeable-Phenotype (%) [2]: 50% [middle of 4 runs]
Population Mitochondria Different-Phenotype (%) [2]: 0%
Population Mitotic Cells (%) [2]: 4% and 11% and 12%
Population Normal (%) [2]: 100% and 99% and 98%
Population Pyknosed Nuclei (%) [2]: 78% and 74% and 82% and 84%
Population Tubulin-Different-Phenotype (%) [2]: 50% [middle of 4 runs]
Population Apoptotic (%) [3]: 99% and 93% and 92% and 91%
Population Fragmented Nuclei (%) [3]: 27% and 28% and 20% and 22%
Population Healthy Nuclei (%) [3]: 3% and 4% and 7% and 6%
Population Hoechst High Intensity Objects (%) [3]: 0%
Population Membrane Permeable-Phenotype (%) [3]: 66% [middle of 4 runs]
Population Mitochondria Different-Phenotype (%) [3]: 0% and 20%
Population Mitotic Cells (%) [3]: 0% and 6% and 7% and 8%
Population Normal (%) [3]: 100% and 99%
Population Pyknosed Nuclei (%) [3]: 69% and 66% and 72% and 71%
Population Tubulin-Different-Phenotype (%) [3]: 50% and 55% and 45% and 60%

O=C(NCc1ccc(F)cc1)N1CCN2C(=O)OC(c3ccccc3)(c3ccccc3)C2C1 (stereo unspecified)
Population Apoptotic (%) [4]: 41% and 22%
Population Fragmented Nuclei (%) [4]: 12% and 10%
Population Healthy Nuclei (%) [4]: 71% and 75%
Population Hoechst High Intensity Objects (%) [4]: 0%
Population Membrane Permeable-Phenotype (%) [4]: 10% and 5%
Population Mitochondria Different-Phenotype (%) [4]: 2% and 1%
Population Mitotic Cells (%) [4]: 58% and 77%
Population Normal (%) [4]: 99%
Population Pyknosed Nuclei (%) [4]: 15% and 14%
Population Tubulin-Different-Phenotype (%) [4]: 20% and 13%
Total Cell Count [4]: 252
Population Apoptotic (%) [1]: 58% and 35%
Population Fragmented Nuclei (%) [1]: 14% and 9%
Population Healthy Nuclei (%) [1]: 69% and 77%
Population Hoechst High Intensity Objects (%) [1]: 0%
Population Membrane Permeable-Phenotype (%) [1]: 9% and 14%
Population Mitochondria Different-Phenotype (%) [1]: 3%
Population Mitotic Cells (%) [1]: 41% and 65%
Population Normal (%) [1]: 100% and 99%
Population Pyknosed Nuclei (%) [1]: 15% and 12%
Population Tubulin-Different-Phenotype (%) [1]: 69% and 59%
Total Cell Count [1]: 153 and 155
Population Apoptotic (%) [5]: 59% and 46%
Population Fragmented Nuclei (%) [5]: 13% and 15%
Population Healthy Nuclei (%) [5]: 72% and 73%
Population Hoechst High Intensity Objects (%) [5]: 0%
Population Membrane Permeable-Phenotype (%) [5]: 6% and 3%
Population Mitochondria Different-Phenotype (%) [5]: 1% and 0%
Population Mitotic Cells (%) [5]: 40% and 53%
Population Normal (%) [5]: 100%
Population Pyknosed Nuclei (%) [5]: 14% and 10%
Population Tubulin-Different-Phenotype (%) [5]: 19% and 12%
Total Cell Count [5]: 253 and 276
Population Apoptotic (%) [2]: 65% and 50%
Population Fragmented Nuclei (%) [2]: 12%
Population Healthy Nuclei (%) [2]: 68% and 75%
Population Hoechst High Intensity Objects (%) [2]: 0% and 1%
Population Membrane Permeable-Phenotype (%) [2]: 7% and 2%
Population Mitochondria Different-Phenotype (%) [2]: 9% and 7%
Population Mitotic Cells (%) [2]: 34% and 50%
Population Normal (%) [2]: 99% and 98%
Population Pyknosed Nuclei (%) [2]: 19% and 12%
Population Tubulin-Different-Phenotype (%) [2]: 61% and 48%
Total Cell Count [2]: 153 and 151
Population Apoptotic (%) [6]: 62% and 69%
Population Fragmented Nuclei (%) [6]: 15% and 10%
Population Healthy Nuclei (%) [6]: 74% and 79%
Population Hoechst High Intensity Objects (%) [6]: 0%
Population Membrane Permeable-Phenotype (%) [6]: 7% and 3%
Population Mitochondria Different-Phenotype (%) [6]: 0%
Population Mitotic Cells (%) [6]: 37% and 30%
Population Normal (%) [6]: 100%
Population Pyknosed Nuclei (%) [6]: 10% and 9%
Population Tubulin-Different-Phenotype (%) [6]: 11% and 5%
Total Cell Count [6]: 259 and 265
Population Apoptotic (%) [3]: 45% and 83%
Population Fragmented Nuclei (%) [3]: 15% and 12%
Population Healthy Nuclei (%) [3]: 69% and 75%
Population Hoechst High Intensity Objects (%) [3]: 0% and 1%
Population Membrane Permeable-Phenotype (%) [3]: 5%
Population Mitochondria Different-Phenotype (%) [3]: 2%
Population Normal (%) [3]: 100% and 98%
Population Pyknosed Nuclei (%) [3]: 15% and 12%
Population Tubulin-Different-Phenotype (%) [3]: 53% and 43%
Total Cell Count [3]: 156 and 150

CNC(=O)c1c(F)cccc1Nc1nc(Nc2cc3c(cc2OC)CCN3C(=O)CN(C)C)nc2[nH]ccc12
Population Apoptotic (%) [4]: 26% and 33%
Population Fragmented Nuclei (%) [4]: 9% and 14%
Population Healthy Nuclei (%) [4]: 66% and 70%
Population Hoechst High Intensity Objects (%) [4]: 0%
Population Membrane Permeable-Phenotype (%) [4]: 6% and 2%
Population Mitochondria Different-Phenotype (%) [4]: 0% and 3%
Population Mitotic Cells (%) [4]: 73% and 66%
Population Normal (%) [4]: 100% and 99%
Population Pyknosed Nuclei (%) [4]: 24% and 14%
Population Tubulin-Different-Phenotype (%) [4]: 7% and 20%
Total Cell Count [4]: 166 and 190
Population Apoptotic (%) [1]: 61% and 48%
Population Fragmented Nuclei (%) [1]: 11% and 13%
Population Healthy Nuclei (%) [1]: 16% and 26%
Population Hoechst High Intensity Objects (%) [1]: 0%
Population Membrane Permeable-Phenotype (%) [1]: 34% and 21%
Population Mitochondria Different-Phenotype (%) [1]: 3%
Population Mitotic Cells (%) [1]: 38% and 51%
Population Normal (%) [1]: 100%
Population Pyknosed Nuclei (%) [1]: 72% and 59%
Population Tubulin-Different-Phenotype (%) [1]: 80% and 51%
Total Cell Count [1]: 162 and 196
Population Apoptotic (%) [5]: 27% and 47%
Population Fragmented Nuclei (%) [5]: 11% and 9%
Population Healthy Nuclei (%) [5]: 67% and 80%
Population Hoechst High Intensity Objects (%) [5]: 0%
Population Membrane Permeable-Phenotype (%) [5]: 2% and 1%
Population Mitochondria Different-Phenotype (%) [5]: 0% and 4%
Population Mitotic Cells (%) [5]: 72% and 52%
Population Normal (%) [5]: 100% and 99%
Population Pyknosed Nuclei (%) [5]: 20% and 10%
Total Cell Count [5]: 159 and 167
Population Apoptotic (%) [2]: 70% and 79%
Population Fragmented Nuclei (%) [2]: 16% and 11%
Population Healthy Nuclei (%) [2]: 18% and 17%
Population Hoechst High Intensity Objects (%) [2]: 1% and 0%
Population Membrane Permeable-Phenotype (%) [2]: 72% and 73%
Population Mitochondria Different-Phenotype (%) [2]: 6% and 7%
Population Mitotic Cells (%) [2]: 29% and 20%
Population Normal (%) [2]: 98% and 99%
Population Pyknosed Nuclei (%) [2]: 64% and 71%
Population Tubulin-Different-Phenotype (%) [2]: 75% and 65%
Total Cell Count [2]: 159 and 152
Population Apoptotic (%) [6]: 58% and 81%
Population Fragmented Nuclei (%) [6]: 13% and 15%
Population Healthy Nuclei (%) [6]: 73% and 76%
Population Hoechst High Intensity Objects (%) [6]: 0%
Population Membrane Permeable-Phenotype (%) [6]: 2% and 1%
Population Mitochondria Different-Phenotype (%) [6]: 0%
Population Mitotic Cells (%) [6]: 41% and 18%
Population Normal (%) [6]: 100%
Population Pyknosed Nuclei (%) [6]: 13% and 8%
Population Tubulin-Different-Phenotype (%) [6]: 3% and 5%
Total Cell Count [6]: 178 and 200
Population Apoptotic (%) [3]: 90% and 93%
Population Fragmented Nuclei (%) [3]: 37% and 31%
Population Healthy Nuclei (%) [3]: 20% and 24%
Population Hoechst High Intensity Objects (%) [3]: 0%
Population Membrane Permeable-Phenotype (%) [3]: 75% and 48%
Population Mitochondria Different-Phenotype (%) [3]: 3% and 0%
Population Mitotic Cells (%) [3]: 9% and 6%
Population Normal (%) [3]: 100% and 99%
Population Pyknosed Nuclei (%) [3]: 41% and 43%
Population Tubulin-Different-Phenotype (%) [3]: 62% and 57%
Total Cell Count [3]: 158 and 145

COc1ncc(-c2cc(-c3ncc(CN4C[C@@H](C)O[C@@H](C)C4)o3)c3cn[nH]c3c2)cc1NS(C)(=O)=O
Population Apoptotic (%) [4]: 48%
Population Fragmented Nuclei (%) [4]: 7% and 8%
Population Healthy Nuclei (%) [4]: 77% and 70%
Population Hoechst High Intensity Objects (%) [4]: 0%
Population Membrane Permeable-Phenotype (%) [4]: 5% and 10%
Population Mitochondria Different-Phenotype (%) [4]: 0%
Population Mitotic Cells (%) [4]: 51%
Population Normal (%) [4]: 100%
Population Pyknosed Nuclei (%) [4]: 14% and 21%
Population Tubulin-Different-Phenotype (%) [4]: 13% and 11%
Total Cell Count [4]: 228 and 199
Population Apoptotic (%) [1]: 30% and 51%
Population Fragmented Nuclei (%) [1]: 4% and 11%
Population Healthy Nuclei (%) [1]: 59% and 66%
Population Hoechst High Intensity Objects (%) [1]: 0%
Population Membrane Permeable-Phenotype (%) [1]: 10% and 9%
Population Mitochondria Different-Phenotype (%) [1]: 3% and 5%
Population Mitotic Cells (%) [1]: 69% and 48%
Population Normal (%) [1]: 100%
Population Pyknosed Nuclei (%) [1]: 35% and 22%
Population Tubulin-Different-Phenotype (%) [1]: 40% and 37%
Total Cell Count [1]: 129 and 148
Population Apoptotic (%) [5]: 51% and 60%
Population Fragmented Nuclei (%) [5]: 6% and 9%
Population Healthy Nuclei (%) [5]: 79% and 67%
Population Hoechst High Intensity Objects (%) [5]: 0%
Population Membrane Permeable-Phenotype (%) [5]: 5% and 11%
Population Mitochondria Different-Phenotype (%) [5]: 0%
Population Mitotic Cells (%) [5]: 48% and 39%
Population Normal (%) [5]: 100% and 99%
Population Pyknosed Nuclei (%) [5]: 13% and 23%
Population Tubulin-Different-Phenotype (%) [5]: 9% and 13%
Total Cell Count [5]: 224 and 204
Population Apoptotic (%) [2]: 55% and 66%
Population Fragmented Nuclei (%) [2]: 6% and 11%
Population Healthy Nuclei (%) [2]: 62% and 71%
Population Hoechst High Intensity Objects (%) [2]: 0%
Population Membrane Permeable-Phenotype (%) [2]: 0% and 6%
Population Mitochondria Different-Phenotype (%) [2]: 3% and 4%
Population Mitotic Cells (%) [2]: 45% and 33%
Population Normal (%) [2]: 100%
Population Pyknosed Nuclei (%) [2]: 31% and 17%
Population Tubulin-Different-Phenotype (%) [2]: 30% and 25%
Total Cell Count [2]: 128 and 157
Population Apoptotic (%) [6]: 69% and 60%
Population Fragmented Nuclei (%) [6]: 12% and 10%
Population Healthy Nuclei (%) [6]: 77% and 74%
Population Hoechst High Intensity Objects (%) [6]: 0%
Population Membrane Permeable-Phenotype (%) [6]: 2% and 7%
Population Mitochondria Different-Phenotype (%) [6]: 0%
Population Mitotic Cells (%) [6]: 30% and 40%
Population Normal (%) [6]: 100% and 99%
Population Pyknosed Nuclei (%) [6]: 9% and 14%
Population Tubulin-Different-Phenotype (%) [6]: 4% and 11%
Total Cell Count [6]: 235 and 206
Population Apoptotic (%) [3]: 70% and 78%
Population Fragmented Nuclei (%) [3]: 5% and 13%
Population Healthy Nuclei (%) [3]: 64% and 67%
Population Hoechst High Intensity Objects (%) [3]: 0%
Population Membrane Permeable-Phenotype (%) [3]: 4% and 5%
Population Mitochondria Different-Phenotype (%) [3]: 4% and 1%
Population Mitotic Cells (%) [3]: 30% and 21%
Population Normal (%) [3]: 100% and 99%
Population Pyknosed Nuclei (%) [3]: 29% and 19%
Population Tubulin-Different-Phenotype (%) [3]: 39% and 28%
Total Cell Count [3]: 134 and 167
